mABHD4 FP – ABHD4 inhibitors, primary screen, biochemical, fluorescence polarization, mouse; inhibition, % at 8.92 µM; (Lyso)-N-acylphosphatidylethanolamine lipase (Mus musculus), Q8VD66; purified mABHD4, FP-Rh probe fluorescence polarization; AID 720543, 2013; 370,000 compounds, 0.54% hits;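 active = inhibition exceeding the mean over every tested compound plus 3 SD, cut at about 30% in these data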;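 also: 0% = plate median of compound wells and 100% = S159A mutant with DMSO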
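system = mouse ABHD4 enzyme, wild type | medium = HEPES pH 7.0, NaCl, Pluronic buffer | also added = FP-Rh probe | incubation = Enzyme–compound pre-incubation 45 min, then probe 60 min, both 25 °C | technique = fluorescence polarization, excitation 525 nm, emission 598 nm, BODIPY TMR filters | controls = S159A mutant high control, sample median low control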
HTRA1 inhibitor – HTRA1 serine protease inhibitors, primary screen, biochemical, fluorescence polarization, HTS; 340,000 compounds, 0.5% hits; inhibition, % at 5.96 µM; recombinant HTRA1, FP-rhodamine activity-based probe; in the data active = inhibition above about 36%;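 also: 0% = enzyme with DMSO and 100% = wells lacking enzyme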
Target sequence (Q92743 whole entry, looked up): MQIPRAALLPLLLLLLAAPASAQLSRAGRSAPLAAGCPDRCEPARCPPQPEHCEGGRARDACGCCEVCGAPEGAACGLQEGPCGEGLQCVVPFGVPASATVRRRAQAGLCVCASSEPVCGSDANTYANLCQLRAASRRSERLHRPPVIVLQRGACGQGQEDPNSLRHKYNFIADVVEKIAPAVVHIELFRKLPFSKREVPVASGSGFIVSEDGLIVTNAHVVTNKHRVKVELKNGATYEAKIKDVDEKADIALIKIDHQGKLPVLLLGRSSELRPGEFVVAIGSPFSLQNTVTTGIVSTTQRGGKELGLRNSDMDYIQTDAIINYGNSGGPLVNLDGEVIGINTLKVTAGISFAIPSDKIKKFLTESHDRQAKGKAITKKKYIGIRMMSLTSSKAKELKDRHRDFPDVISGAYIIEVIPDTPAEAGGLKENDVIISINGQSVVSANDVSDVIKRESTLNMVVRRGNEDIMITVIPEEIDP
TCR-CD3 inh – inhibitors of human TCR-CD3 interaction, primary screen, biochemical, fluorescence, TAMRA-labeled TCR probe | 360,000 compounds, 0.37% hits | T-cell receptor (TCR) | inhibition, % at 9.4 µM; in the data active = inhibition above about 19%;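 also: recombinant mutant TCR 2C K166C tagged with TAMRA read by polarization; 0% = receptor in buffer alone and 100% = receptor with positive control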
SIAE inh – human SIAE inhibitors, primary screen, biochemical, fluorescence polarization, FP-Rh probe, 1536-well HTS; AID 1053197, 2014; Sialate O-acetylesterase (Homo sapiens), Q9HAT2; inhibition, % at 9.66 µM; 370,000 compounds, 0.69% hits; SIAE FP-Rh probe binding;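 active = inhibition above a cutoff: mean of compounds within the control limits plus 3 SD of those, cut at about 17% in these data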;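 also: 0% = plate median of compound wells and 100% = probe without SIAE protein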
Tn7 DDE FP – inhibitors of Tn7 peptide binding to fibrin DD(E), primary screen, biochemical, fluorescence polarization, human fibrin, Tn7 probe. 370,000 compounds, 0.13% hits. inhibition, % at 8.3 µM. FP displacement of FITC-Tn7 peptide from fibrin DD(E); 0% = median of compound wells per plate. Fibrinogen beta chain (Homo sapiens), P02675. AID 720508, 2013;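 active = inhibition above the mean of compounds falling within the control limits plus 3 SD of them, cut at about 14% in these data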;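 also: 0% = plate median of compound wells and 100% = 10 µM Aha-Tn7 peptide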
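assay system = human clot-derived fibrin DD(E) complex | quantity = Fibrin-DD(E) at 2 µM final | timing = 10 min preincubation, 3 h with tracer, room temperature | signal = fluorescence polarization | measure = percent inhibition | benchmarks = high control wells with 10 µM unlabelled Aha-Tn7 peptide (full inhibition) | replicates = singlicate testing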
Tn6 DDE FP – inhibitors of Tn6 peptide binding to fibrin DD(E), primary screen, biochemical, fluorescence polarization, human fibrin, Tn6 probe; Fibrinogen beta chain (Homo sapiens), P02675; Fibrin DD(E) TRITC-Tn6 fluorescence polarization displacement; inhibition, % at 8.3 µM; 370,000 compounds, 0.21% hits; AID 720509, 2013;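 active = inhibition above a per-campaign cutoff: mean of compounds within control limits plus 3 SD, cut at about 15% in these data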;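 also: 0% = median of all compound wells on the plate and 100% = blocking peptide control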
HTRA1 conf – HTRA1 protease inhibitors, retest, confirmation, biochemical, fluorescence polarization; shares compounds with HTRA1 inhibitor; recombinant HTRA1, FP-rhodamine activity-based probe; inhibition, % at 5.96 µM; 1,600 compounds, 66% hits;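 active = mean inhibition over three repeats above a set limit taken from the earlier primary screen, cut at about 37% in these data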;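 also: 0% = HTRA1 with DMSO and 100% = wells lacking HTRA1; inhibitors block probe binding so polarization drops and inhibition rises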
An asterisk follows results filed as active; · = not tested or not shown. The list is not random: actives were taken first. Their share in the collection is about 1.8%.

SMILES | mABHD4 FP | HTRA1 inhibitor | TCR-CD3 inh | SIAE inh | Tn7 DDE FP | Tn6 DDE FP | HTRA1 conf
CCCC(=O)NC(c1ccco1)c1cc([N+](=O)[O-])c2cccnc2c1O (stereo not drawn) | 19 | 50* | 6 | 0 | -3 | 4 | 66*
C[C@H]1[C@@H](OC(=O)NCc2cccc(Cl)c2)CC[C@@]23CCCN2C(=O)CCC[C@@H]13 | 2 | · | · | 4 | 5 | 1 | ·
Cc1nnc(-c2ccccc2)c(=O)n1/N=C/c1c(O)ccc2ccccc12 | 9 | 37* | 5 | 15 | -35 | -2 | 35
COC(=O)c1ccc(OCC(=O)NC2CCCCCC2)cc1 | 5 | -1 | 0 | 1 | -6 | 9 | ·
CCCCOCCCNC(=O)C[C@H]1C[C@@]2(C(=O)OC)C(=C[C@H](C3CCCC3)O[C@@H]2C)N(CCc2ccc(OC)c(OC)c2)C1=O | 1 | · | · | -2 | 2 | -2 | ·
CCCC[C@H]1C2CC(OC(=O)Nc3ccccc3C)C(C2)[C@H]2CCCCN21 (stereo partly drawn) | 4 | · | · | -2 | 4 | 2 | ·
CCn1nccc1NC(=O)c1csc([C@@H]2C[C@H](O)[C@@H](CO)O2)n1 | 4 | · | -1 | -1 | -1 | 10 | ·
CCCCC(=O)NC(c1ccc(Cl)cc1Cl)c1ccc2cccnc2c1O (stereo not drawn) | 11 | 48* | -1 | 4 | -7 | 0 | 76*
Cc1ccc(Cn2ccsc2=NC(=O)CCl)cc1 | 6 | 4 | 11 | -4 | -2 | 0 | ·
CC(C)C(=O)NC(c1ccc(Cl)cc1Cl)c1ccc2cccnc2c1O (stereo not drawn) | 9 | 49* | -11 | 3 | -9 | 1 | 47*
FC(F)(F)c1cnc(NNC(=S)Nc2ccccc2Cl)c(Cl)c1 | 17 | 43* | -3 | 7 | 4 | -19 | 33
CCCCCCC[N+](CC)(CC)CCCCc1ccc(Cl)cc1 | -11 | 3 | 0 | -9 | 1 | -6 | ·
COc1cc(/C=C2\SC(c3ccc(C)cc3)=NC2=O)cc(OC)c1O | 12 | 20 | -1 | -8 | -2 | 7 | ·
O=C(CSc1nnc(COc2ccccc2)n1-c1ccc(Cl)cc1)Nc1ccccc1-c1ccccc1 | -13 | · | · | -4 | -1 | -6 | ·
Cc1cc(C)c2nc(NNC(=O)c3ccc(S(=O)(=O)N4CCCC(C)C4)cc3)sc2c1 (stereo not drawn) | -1 | 51* | -3 | 3 | 1 | -7 | 54*
COCOCCn1cc(CN2CCS(=O)(=O)N(Cc3ccc(-c4ccc(OC)cc4)cc3)C(C)C2=O)nn1 (stereo not drawn) | -8 | 9 | 3 | -13 | -3 | -5 | ·
NC(=O)c1cccc2c1-c1ccccc1/C2=N/NC(N)=S | 2 | 12 | 3 | 7 | 5 | 8 | ·
CCc1ccc(CNc2ccc(O)cc2)cc1 | · | 73* | · | · | · | · | 52*
CN(C)c1ccc(C=Cc2ccnc3c(O)cccc23)cc1 | -3 | 63* | -7 | 23* | 8 | -11 | 54*
CN(CC(=O)Nc1ccccc1Br)C(=O)c1cc([N+](=O)[O-])ccc1N1CCOCC1 | -5 | 92* | -2 | -15 | -12 | -4 | -2
c1ccc2c(c1)NCC1CCCN21 (stereo not drawn) | 22 | 44* | 1 | 12 | 0 | 1 | 18
O=C(Cn1cc([N+](=O)[O-])cn1)NC1CCCCCC1 | 1 | 0 | 2 | -1 | -10 | 0 | ·
CCCCCC(=O)Nc1cc2[nH]c(=O)cc(COC)c2cc1C | 9 | -2 | -6 | -2 | -2 | -8 | ·
Cc1ccc(-n2[nH]c(C)c(/C=N/Nc3ccc([N+](=O)[O-])cc3[N+](=O)[O-])c2=O)cc1 | 21 | 7 | -1 | 8 | -2 | 5 | ·
Cc1cc(OCC(=O)OCC(=O)N(C)C2CCS(=O)(=O)C2)ccc1Cl (stereo not drawn) | 7 | 2 | -6 | -6 | 1 | -4 | ·
SMILES | mABHD4 FP | HTRA1 inhibitor | TCR-CD3 inh | SIAE inh | Tn7 DDE FP | Tn6 DDE FP | HTRA1 conf
CCC[n+]1c(C)sc2c3c(ccc21)CCCC3 | · | 46* | · | · | · | · | 50*
O=[N+]([O-])c1cc(Cl)c2cccnc2c1O | 10 | 43* | -1 | 0 | 2 | 7 | 52*
Cc1ccc2ccc(C(Nc3cccc(C(F)(F)F)c3)c3cccnc3)c(O)c2n1 (stereo not drawn) | 4 | 54* | -1 | 4 | 6 | -1 | 61*
CCC(=O)NC(c1cc(Cl)c2cccnc2c1O)C(C)C (stereo not drawn) | 11 | 53* | 3 | 3 | -4 | 2 | 58*
CCCCNC(=O)c1nc(C2CCNCC2)oc1-c1cccc(C(F)(F)F)c1 | -2 | · | 1 | -3 | -2 | 6 | ·
N#Cc1c(NC(=O)Cn2nc(C(F)(F)F)c3c2CCCC3)sc2c1CCC2 | 1 | 3 | 5 | -1 | -5 | 2 | ·
CCOC(=O)C1CCCN(C(=O)C2c3ccccc3Oc3ccccc32)C1 (stereo not drawn) | 12 | 53* | 5 | 4 | 3 | 3 | -8
COc1cc(-c2c(C#N)c(N)nc3c2c(C)nn3-c2ccc(C)c(C)c2)cc(OC)c1OC | -21 | -35 | 7 | -18 | -3 | -4 | ·
Oc1ccc(-c2csc(Nc3ncccn3)n2)c(O)c1 | -1 | 4 | -6 | -5 | -14 | 5 | ·
Cc1ccccc1CC(=O)N1CC(C)OC(C)C1 (stereo not drawn) | -2 | 1 | -8 | -5 | 9 | 8 | ·
CCOc1cc(/C=C2\C(=O)N(c3nc(-c4ccc(Br)cc4)cs3)N=C2c2ccccc2)ccc1O | · | 40* | · | · | · | · | 47*
Cn1nnnc1N=N/C(=N/Nc1ccccc1)c1ccccc1 | 19 | 42* | -5 | 3 | -2 | -4 | 34
CN1CCN(C(c2ccc(Cl)cc2)c2cc(Cl)c3cccnc3c2O)CC1 (stereo not drawn) | -1 | 43* | -9 | -4 | -9 | -2 | 87*
Nc1nonc1-n1nnc(C(=O)N/N=C/c2cc(Br)ccc2O)c1CNc1ccccc1 | -8 | 20 | 11 | 4 | 2 | 3 | ·
Cc1cccc(NC2=Nc3ccccc3N3C2=Nc2c(c(C)nn2-c2ccccc2)C3c2ccc(O)c(O)c2)c1 (stereo not drawn) | -9 | 55* | 5 | -17 | -10 | -4 | 56*

Screens: PubChem BioAssay, The Scripps Research Institute Molecular Screening Center
